Experimental data taken from ChEMBL document CHEMBL3351370, “Straightforward entry to pyrido[2,3-d]pyrimidine-2,4(1H,3H)-diones and their ADME properties” (Bioorg Med Chem, 2014).
Values after ≈ are worked out from the molar mass of the structure shown.

Key:
[1] = Apparent permeability in human Caco2 cells; assay type: ADME, cell-based; details: Caco-2
Liver microsome [2] = test: Stability in human liver microsomes assessed as metabolite formation at 8 uM at 37 degC in absence of NADPH and glucose-6-phosphate; assay type: ADME
Summary of the method: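 Negative control. Compound 8 µM with pooled human liver microsomes (45 donors, 0.5 mg protein/ml) in 0.1 M phosphate buffer pH 7.4 with 3 mM MgCl₂, without NADPH and glucose-6-phosphate. 37 °C, 350 rpm. Aliquots taken at 0, 10, 20 and 30 min and quenched in acetonitrile. Parent compound measured by HPLC (UV or fluorescence).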

[3] = Thermodynamic solubility in FaSSIF medium after 24 hrs by UV detection and HPLC method; assay type: physicochemical; details: read-out: Therm_solubility
Summary of the method: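 Excess solid added to FaSSIF (SIF powder in phosphate buffer), shaken 24 h at 175 rpm and 37 °C, then centrifuged at 20,817g for 15 min. Supernatant quantified by HPLC with UV detection. n = 3.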

Liver microsome [4] = test: Stability in human liver microsomes assessed as metabolite formation at 8 uM at 37 degC in presence of NADPH and glucose-6-phosphate; assay type: ADME
Summary of the method: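 Compound 8 µM with pooled human liver microsomes (45 donors, 0.5 mg protein/ml) in 0.1 M phosphate buffer pH 7.4 with 3 mM MgCl₂. Started by adding NADPH (1 mM) and glucose-6-phosphate (3 mM). 37 °C, 350 rpm. Aliquots at 0, 10, 20 and 30 min quenched in acetonitrile. Parent compound measured by HPLC-UV/fluorescence as % remaining; Clint from in vitro t1/2 method, scaled to human hepatic Clint.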

Compound | Papp [1] | Stability (Liver microsome [2]) | solubility thermodynamic at 24 h [3] | Drug metabolism (Liver microsome [4]) | Stability (Liver microsome [4])
C=CCn1c(=O)c2cccnc2n(CC=C)c1=O | – | Stable | – | – | Stable
CC(C)CCn1c(=O)c2cccnc2n(CCC(C)C)c1=O | – | Stable | – | metabolite_detected | –
O=c1c2cccnc2n(Cc2ccccc2)c(=O)n1Cc1ccccc1 | – | Stable | – | – | Stable
COc1ccc2c(c1)c(CC(=O)O)c(C)n2C(=O)c1ccc(Cl)cc1 [INDOMETHACIN] | 93.3 ×10⁻⁶ cm/s | – | – | – | –

Now from value to molecule:

Papp [1] | Stability (Liver microsome [2]) | solubility thermodynamic at 24 h [3] | Drug metabolism (Liver microsome [4]) | Stability (Liver microsome [4]) | Compound
1.2 ×10⁻⁶ cm/s | Stable | 20.7 µM (≈ 6.47 µg/mL) | metabolite_detected | – | C=CCOC(=O)c1cccnc1NC12CC3CC(CC(C3)C1)C2
– | Stable | – | – | Stable | C=CCNC(=O)c1cccnc1NCC=C
– | Stable | – | – | Stable | CC(C)CCNC(=O)c1cccnc1NCCC(C)C
– | Stable | – | metabolite_detected | – | O=C(NC1CCCCC1)c1cccnc1NC1CCCCC1
– | Stable | – | – | Stable | CCCn1c(=O)c2cccnc2n(CCC)c1=O
– | Stable | – | metabolite_detected | – | C=CCNC(=O)c1cccnc1NC(C)(C)CC(C)(C)C
– | Stable | – | – | Stable | C=CCn1c(=O)c2cccnc2n(C2CCCCC2)c1=O
